High-throughput results as filed in PubChem BioAssay.
Rows were chosen to be rich in hits. Some 2.2% of all compounds tested hit in one or more screens of this group.
b-catenin transl: modulators of beta-catenin nuclear translocation, primary screen, imaging, HeLa cells, immunofluorescence, high-content. AID 1665, 2009. 190,000 compounds, 0.3% hits. nuclear translocation activity, % at 5 µM;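 active = nuclear translocation activity above 50% at 5 µM, with a well cell count of 50 or more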;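 also: per-cell ratio of nuclear to cytoplasmic median beta-catenin stain intensity; plate controls were DMSO negative control for no effect and GSK-3 inhibitor IX positive control for full effect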
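Test system: human HeLa cell line; Doses: 5 µM primary, 0.02–20 µM confirmation; Incubation: 24 h compound exposure, 37°C; Detection: beta-catenin immunofluorescence imaging with DAPI; Read-out: beta-catenin nuclear/cytoplasmic ratio, % activation.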
Ba/F3 V617F tox: reduced viability of JAK2V617F-dependent Ba/F3 cells, primary screen, JAK2V617F inhibitor project, cell-based, Ba/F3 EpoR-JAK2V617F, luminescence. inhibition, % at 5.6 µM. 220,000 compounds, 1.1% hits. AID 1446, 2008. ATP luminescence;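 active = inhibition above the campaign mean plus 3 SD over all tested compounds, cut at about 24% in these data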;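 also: cytokine-independent growth of Ba/F3 cells driven by EpoR plus mutant JAK2; 0% = DMSO-treated cells and 100% = JAK inhibitor I control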
APP transl inh: inhibitors of APP translation via 5'UTR reporter, primary screen, APP 5'UTR luciferase, SH-SY5Y cells. SH-SY5Y APP 5'UTR-luciferase reporter, luminescence. 190,000 compounds, 0.82% hits. inhibition, % at 2 µM;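 active = inhibition above a set limit, derived from the sample mean plus 3 SD, cut at about 45% in these data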
BaF3 tox: parental Ba/F3 cell viability inhibition, counter-screen for JAK2V617F inhibitor project, murine pro-B, CellTiter-Glo luminescence. CellTiter-Glo ATP luminescence. inhibition, % at 5.6 µM. 220,000 compounds, 1.1% hits;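 active = inhibition above a per-campaign cutoff, the mean inhibition of all tested compounds plus 3 SD, cut at about 27% in these data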;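 also: 0% = DMSO wells and 100% = JAK Inhibitor I control wells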
MT stabilizer: microtubule stabilizers in HeLa cells, primary screen, imaging, high-content imaging; HeLa tubulin immunostaining HCS, 24 h; share of cells brighter than vehicle mean+2SD; % tubulin-high responders, % at 10 µM; 200,000 compounds, 0.83% hits;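 active = plate Z-score above 3 for both tubulin-high and condensed-nucleus cell shares, with cell loss under 80%, at 10 µM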;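 also: anti alpha tubulin signal scored within the nucleus-defined area of each cell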
IEC-6 cytotox: cytotoxicity in IEC-6 intestinal epithelial cells, primary screen, cytotoxicity control for KLF5 inhibitor project, cell-based, luminescence; IEC-6 cytotoxicity, luminescence viability; inhibition, % at 5 µM; 290,000 compounds, 0.78% hits; AID 1825, 2009; in the data active = inhibition above about 22%;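 also: 0% = plate median of test compound wells and 100% = cytotoxic reference compound wells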
* marks the source's active call; other numbers are inactive results; · = no result given.

SMILES	b-catenin transl	Ba/F3 V617F tox	APP transl inh	BaF3 tox	MT stabilizer	IEC-6 cytotox
OCCCNc1ncnc2c1[nH]c1ccccc12	0	-3	·	-1	·	2
CN(C)CCCNS(=O)(=O)c1ccc(N2CCC(c3ccc(Cl)cc3)=N2)cc1	73*	3	3	22	2	6
CCCC(=O)Nc1ccc(NC(=S)NC(=O)c2ccccc2[N+](=O)[O-])cc1	·	-5	-19	5	10*	-3
O=C(O)C1CCN(S(=O)(=O)Cc2ccccc2)CC1	·	·	·	·	·	-5
CCNc1ccc(C(=O)NN=C2CCCC2)cc1[N+](=O)[O-]	-3	1	65*	6	2	-5
CCN(c1ccccc1)S(=O)(=O)c1ccc(N)c(OC)c1	111*	3	11	11	22*	10
O=S1(=O)CCC(NC(=S)NC2CCS(=O)(=O)C2)C1 (centres undefined)	-1	52*	12	39*	2	1
C/C(=N/NC(=O)c1cccs1)c1c(C)[nH]n(-c2nc3ccccc3s2)c1=O	0	48*	-87	49*	6	42*
COc1ccc(C2CC(c3c(O)cc(C)oc3=O)=NCCS2)c(OC)c1 (centres undefined)	110*	-3	93*	1	10	6
Cc1ccc(-c2cn(-c3ccc(OC(F)F)cc3)c3[n+]2CCCCC3)cc1	1	78*	·	73*	·	16
Cc1csc2ncnc(NCCc3ccccn3)c12	2	37*	-20	77*	6	-2
Cc1ccc(NS(=O)(=O)c2ccc3c(c2)NC(=O)CCS3)c(C)c1	·	·	·	·	·	3
Cc1cc(Nc2nc3ccccc3nc2Cl)n(-c2ccccc2C)n1	1	-1	14	10	13*	2
COC(=O)Cc1n[nH]c(=O)c2ccccc12	2	-2	12	3	2	-2
O=C(/C=C/c1ccco1)N1CCN(c2ncccn2)CC1	·	1	-24	5	9.8*	2
Nc1c(Cl)ncnc1NCc1cccnc1	·	·	·	·	·	-2
C=CCn1c(SCc2cc(C(C)=O)ccc2OCC)nc2ccccc2c1=O	98*	84*	93*	79*	18*	34*
COc1ccc(-c2cc(C(=O)O)[nH]n2)cc1OC	1	-4	10	-2	3	0
CCCc1nn(-c2cc(Cl)ccc2OC)c2c1C(=O)CC(C)(C)C2	·	-2	-3	3	12*	3
CC(=O)/C(C[N+]1(C)CCCCC1)=N\O	·	3	0	1	5	6
CCCCOc1ccc(C(=O)NCc2ccccn2)cc1	1	-2	48*	3	3	4
Cc1cccc(C)c1Nc1nnc(SCc2cc([N+](=O)[O-])cc3c2OCOC3)s1	·	-1	48*	3	3	0
COc1cccc(-c2nnc(Nc3nc4c(F)cccc4s3)o2)c1	0	0	-49	2	3	-3
C/C(N)=C(/C#N)C(=O)CSc1nnc(COc2ccccc2Cl)o1	0	0	6	95*	3	2
COc1ccccc1-c1nnc2sc(-c3cc4ccccc4o3)nn12	94*	88*	6	80*	44	58*
SMILES	b-catenin transl	Ba/F3 V617F tox	APP transl inh	BaF3 tox	MT stabilizer	IEC-6 cytotox
COc1ccc(OC)c(Nc2nc(=O)c3cccnc3s2)c1	0	1	2	3	3	0
CC(NCC1(N2CCOCC2)CCCCC1)C(=O)Nc1ccc(Cl)cc1Cl (centres undefined)	-2	3	8	11	1	-4
CCCOc1ccc(C(=O)NC(=S)N2CCN(c3cc4c(cc3F)c(=O)c(C(=O)O)cn4CC)CC2)cc1	·	·	·	·	·	-2
O=C(CCCOc1ccccc1)N1CCN(c2ccccc2)CC1	·	2	-24	2	2	8
COCCNC(=O)C1CCC(CNS(=O)(=O)c2ccc(F)cc2)CC1 (centres undefined)	·	·	·	·	·	-2
Cc1ccc(-n2ncc3c2CCCC3NC(=O)c2ccoc2)cc1C (centres undefined)	·	·	·	·	·	-7
COC(=O)c1ccn(CC(=O)NC2CCCCC2)n1	·	·	·	·	·	-4
Cn1cc(C(=O)Nc2ccc(F)c(F)c2)cn1	-1	-2	50*	2	3	3
Cc1ccc(C(=O)Nc2ncc(Cc3ccc(F)cc3)s2)o1	0	80*	-134	71*	2	45*
NS(=O)(=O)c1ccc(CNC(=O)Cc2c(F)cccc2Cl)cc1	0	2	7	60*	2	-5
Cc1[nH]c2ccccc2c1/C=N/NC(=O)c1cc(-c2cccs2)[nH]n1	3	0	7	4	3	4
O=C(CCc1ccccc1)Nc1cc(Cl)ccc1O	1	23	-10	29*	2	0
COc1ccc(C(NC(C)=O)c2cc(Cl)c3cccnc3c2O)cc1OC (centres undefined)	2	4	50*	10	7	-4
COc1cc(C(=O)N/N=C(\C)c2ccc3c(c2)OCO3)cc(OC)c1OC	12	73*	91*	72*	20*	89*
COc1ccc(Cl)cc1-n1c(=S)sc2c(=O)[nH]c(SCC(=O)C(C)(C)C)nc21	·	·	·	·	·	-2
C=CC[n+]1ccc(/C=C2\C=Cc3cc(C)ccc3N2CC)c2ccccc21	0	100*	27	85*	12	39*
Cc1nc(NC(=O)CN2CCCCC2)sc1C(=O)N(C)C	·	·	·	·	·	2
CCOC(=O)c1c(NC(=O)CN2C(=O)NC3(CCCCC3C)C2=O)sc(C)c1C (centres undefined)	1	1	11	6	2	6
O=C(CN1C(=O)/C(=C\c2ccccc2Cl)Oc2ccccc21)NCc1cccnc1	0	3	-8	1	1	0
COc1ccc(CN(Cc2ccc(C(=O)O)cc2)C(=S)Nc2ccccc2F)cc1OC	-2	2	9	5	5	-2
Cn1c(=O)oc2cc(S(=O)(=O)Nc3ccc4c(c3)OCO4)ccc21	-6	-4	5	5	6	-6
Cc1c(C(=O)NCC2CCCO2)oc2ccc3c(c12)C(=O)CC(C)(C)O3 (centres undefined)	3	0	-156	94*	4	6
